Data reported in article PMC6660416 (Cell, 2019).

Tests used:
5-HT2A-RLuc = test: BRET association assay, 5-HT2A-RLuc and mVenus-nanobody; type: cell-based; conditions: 5-HT at 1μM or above
MRGPRX2 = test: Transcription factor reporter primary screen; type: cell-based; conditions: MRGPRX2 activated by (+)-morphine, 4 hrs post-ligand addition
R7 tTA = test: tTA reporter assay; type: cell-based; conditions: increasing concentrations of DOX
In short: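 Six hours after transfection, cells were washed and dissociated with versene. They were resuspended in DMEM + 1% dialyzed FBS and plated on poly-L-lysine 384-well plates at 10,000 cells/well. Doxycycline HCl, prepared in plating media at 2x, was added for 20–22 hr overnight. Media was then removed and 1:20-diluted Bright-Glo luciferase reagent was added for luminescence read-out.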

5-HT2A-Gαq = 5-HT2A-Gαq (Homo sapiens, UniProt P28223+P50148); test: Saturation radioligand binding assay with [3H]LSD

## NCCc1c[nH]c2ccc(O)cc12 [5-HT, serotonin]
5-HT2A-RLuc
  effect of agonist on VGS-Nb2 association to 5-HT2A: no effect

## CN1CC[C@@]23c4c5ccc(O)c4O[C@@H]2[C@H](O)C=C[C@@H]3[C@@H]1C5 [(+)-morphine]
MRGPRX2
  SRE minimal promoter luciferase response: 5 fold
  SRF minimal promoter luciferase response: 5 fold

## C[C@H]1c2cccc(O)c2C(=O)C2=C(O)[C@]3(O)C(=O)C(C(N)=O)=C(O)[C@@H](N(C)C)[C@@H]3[C@@H](O)[C@@H]21 [DOX, doxycycline]
R7 tTA
  sensitivity of R7 consensus tTA to doxycycline in TETO7-Rluc reporter: completely resistant

## [3H]CN1C[C@H](C(=O)N(CC)CC)C=C2c3cccc4[nH]cc(c34)C[C@H]21 [[^3H]LSD, [N-Methyl-^3H]-Lysergic Acid Diethylamide]
5-HT2A-Gαq; 5HT2A-Gaq membrane + 5uM VGS-Nb2
  BMax: 1993 fmol/mg
5-HT2A-Gαq; 5HT2A-Gaq membrane, vehicle
  BMax: 1333 fmol/mg
